Screening data from PubChem BioAssay.
An excerpt weighted towards active compounds, which were near 1.3% of everything screened.
RAD54 branch = inhibitors of human RAD54 branch migration, primary screen, biochemical, fluorescence, single point. DNA repair and recombination protein RAD54-like (Homo sapiens), Q92698. RAD54 Holliday junction branch migration, FAM/BHQ fluorescence. inhibition, % at 10.4 µM. 0.14% of 360,000 active. AID 602329, 2012;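 active = mean normalized replicate activity at least 40 and at least half of replicates scoring 40 or more; inconclusive = only one of the two criteria met; inactive = mean below 40 and under half of replicates reaching 40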;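 note: inhibitors cause a drop in the FAM fluorescence signal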
RAD52 anneal inh = RAD52 DNA annealing inhibitors, primary screen, biochemical, FRET, single point, set 2; recombinant RAD52 DNA annealing, FRET fluorescence; inhibition, % at 18.7 µM; 0.46% of 360,000 active; AID 651710, 2012;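 active = every replicate showing at least 50% inhibition; inconclusive = mean inhibition at least 50% but not in every replicate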
GSIS activator = GLuc luminescence reporter in INS-1E cells, primary screen for activators of glucose-dependent secretion of insulin; 0.61% of 370,000 active; INS-1E GLuc reporter insulin secretion, 2-3 h; activation, % at 16.6 µM; AID 743287, 2014;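 active = lowest replicate activation of at least 40%, so every replicate reaches that level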
S100A4 inh HTS = inhibitors of S100A4-myosin IIA peptide binding, primary screen, biochemical, fluorescence polarization, TAMRA-MyoIIA peptide | Protein S100-A4 (Homo sapiens), P26447 | inhibition, % at 10.7 µM | 0.14% of 360,000 active;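 active = mean inhibition of at least 70% across replicates, with every replicate also reaching that level; inconclusive = mean inhibition reaches 70% but some replicates fall short; inactive = mean inhibition below 70%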
Target sequence (P26447 whole entry, looked up): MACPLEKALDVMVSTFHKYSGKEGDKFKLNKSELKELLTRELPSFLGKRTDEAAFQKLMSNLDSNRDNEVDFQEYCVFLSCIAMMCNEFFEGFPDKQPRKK
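Compound dosing: one dose per compound; test system: human S100A4 monomer with TAMRA-labelled myosin IIA peptide; probe or stimulus: TAMRA-labelled myosin IIA heavy-chain peptide probe, 5 nM; medium: HEPES buffer with Ca2+, pH 7.2; schedule: 5 min incubation before reading; benchmarks: neutral control DMSO, positive control TFP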
AF4-AF9 inh = inhibitors of AF4 peptide binding to AF9, primary screen, biochemical, AlphaScreen, biotin-AF4 peptide, FLAG-AF9, single point | Protein AF-9 (Homo sapiens), P42568 | inhibition, % at 10 µM | 0.47% of 350,000 active;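 active = every replicate reaching a set inhibition limit, whatever the replicate mean, cut at about 25% in these data; inconclusive = mean inhibition reaches that limit but some replicates miss it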
Target sequence (P42568 whole entry, looked up): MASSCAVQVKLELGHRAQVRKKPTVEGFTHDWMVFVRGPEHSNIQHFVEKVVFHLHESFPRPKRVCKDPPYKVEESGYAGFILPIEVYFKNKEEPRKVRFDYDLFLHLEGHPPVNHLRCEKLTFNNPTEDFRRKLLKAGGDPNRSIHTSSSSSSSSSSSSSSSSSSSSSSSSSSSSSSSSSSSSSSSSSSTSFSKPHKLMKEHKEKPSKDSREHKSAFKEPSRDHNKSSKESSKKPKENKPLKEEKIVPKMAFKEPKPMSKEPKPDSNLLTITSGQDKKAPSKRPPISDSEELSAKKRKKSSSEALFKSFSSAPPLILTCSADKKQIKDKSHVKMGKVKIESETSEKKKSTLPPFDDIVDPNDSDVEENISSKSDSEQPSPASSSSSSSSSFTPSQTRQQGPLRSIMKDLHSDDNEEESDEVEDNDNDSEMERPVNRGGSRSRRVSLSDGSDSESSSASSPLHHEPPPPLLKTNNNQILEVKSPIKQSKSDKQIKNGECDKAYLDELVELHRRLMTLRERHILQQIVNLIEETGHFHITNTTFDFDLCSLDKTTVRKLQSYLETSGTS
A number is an active result; - = inactive; ? = inconclusive; . = no result given; ! = not confirmed by another sample.

SMILES	RAD54 branch	RAD52 anneal inh	GSIS activator	S100A4 inh HTS	AF4-AF9 inh
CCOC(=O)N1CCN(S(=O)(=O)c2ccc(C)c(C(=O)NC3CCCCC3)c2)CC1	-	-	-	127.3	-
CO[C@H]1CC[C@H]2CCN(C)C(=O)[C@@H](C)[C@H](OC)CN(C)C(=O)c3cc(C#N)ccc3OC[C@H]1O2	-	-	-	98	-
CCC(=O)N(C)C[C@H]1Oc2ncc(-c3ccc(C#N)cc3)cc2C(=O)N([C@H](C)CO)C[C@H]1C	-	-	-	-	-
CCCNC(=O)N1CC2(CN(Cc3cccc(F)c3)C2)c2c([nH]c3cc(OC)ccc23)[C@H]1CO	.	-	-	-	26
C[C@@H]1CN([C@@H](C)CO)C(=O)c2cc(/C=C/c3ccccc3)cnc2O[C@H]1CN(C)Cc1ccccc1F	-	-	-	-	28.2
CCN1CCN(Cc2ccc(NC(=O)c3ccc(C)c(/C=C/c4cnc(Nc5cc(N6CCNCC6)nc(C)n5)cn4)c3)cc2C(F)(F)F)CC1	105	.	.	.	.
C[C@H](CO)N1C[C@H](C)[C@H](CN(C)C(=O)c2ccc3ccn(C)c3c2)OCc2cn(nn2)CCCC1=O	.	.	-	.	.
COc1ccc(C(=O)Nc2ccc3c(c2)C(=O)N(C)C[C@H](OC)[C@H](C)CN(C)[C@H](C)CO3)cc1	-	-	-	-	-
C(=C\c1ccc(C2[C@@H]3CN(Cc4ccc5c(c4)OCO5)C[C@H]2N3)cc1)/c1ccccc1 (some centres undefined)	.	.	-	.	.
Cc1ccc(C(O)(C(=O)NN(C(=O)c2ccccc2)c2ccccc2)c2ccc(C)cc2)cc1	.	-	.	-	-
NNc1nc(-c2ccccc2)c2ccccc2n1	.	-	44.2	-	-
COc1ccc(NC(=O)N(C)C[C@H]2Oc3c(NS(=O)(=O)c4ccc(Cl)cc4)cccc3C(=O)N([C@@H](C)CO)C[C@@H]2C)cc1	-	-	-	-	-
CC(O)c1nc2ccc(Cc3ccc4nc(C(C)O)[nH]c4c3)cc2[nH]1 (centres undefined)	-	.	46	.	.
Cc1ccc(S(=O)(=O)N/N=C/c2cc(Br)ccc2O)cc1	-	-	-	-	30.3
O=C(N1CCCCC1)C1(S(=O)(=O)c2ccccc2)CC=CC1	-	-	-	-	44
Nc1ccc(N=Nc2ccccc2)c(N)n1	-	-	.	-	34
COc1ccc(C(C)=O)cc1OCc1ccccc1	-	-	-	-	-
CN1c2ccc(C3=CCCCC3)cc2[C@@H]2[C@@H](CCN2C(=O)C2CCCCC2)[C@@H]1CO	.	-	.	-	?
N#Cc1c(N)n(C2CCCCC2)c2nc3ccccc3nc12	-	.	43	.	.
C[C@@H]1CN([C@@H](C)CO)C(=O)Cc2cc(N(C)C)ccc2O[C@H]1CN(C)S(=O)(=O)c1cn(C)cn1	-	-	-	-	-
O=C1N(c2ccccc2)c2ccccc2C1(O)C(F)(F)F (centres undefined)	-	-	-	-	-
Cc1ccccc1S(=O)(=O)N1C[C@H](O)COC[C@H]2O[C@H](CC(=O)NCc3ccccc3Cl)CC[C@@H]21	-	-	-	-	-
C[C@H](CO)N1C[C@H](C)[C@@H](CN(C)Cc2ccc(Cl)c(Cl)c2)Oc2ccc(NS(=O)(=O)c3ccccc3)cc2CC1=O	-	63.7	-	-	-
CN1c2ccc(C3=CCCCC3)cc2[C@@H]2[C@@H](CCN2C(=O)C2CC2)[C@@H]1CO	.	-	-	-	?
O=C(C1CCCC1)N1CC(=O)N2[C@@H](CO)[C@@H](c3ccc(C#CCc4ccccc4)cc3)[C@@H]2C1	.	-	-	-	-
SMILES	RAD54 branch	RAD52 anneal inh	GSIS activator	S100A4 inh HTS	AF4-AF9 inh
CCOC(=O)c1nc(NCc2cccnc2)c2ccccc2n1	-	.	46	.	.
COc1ccc2c3c(n(C)c2c1)[C@@H](CO)N(C(=O)NC(C)C)CC31CN(CC2CCCC2)C1	.	.	-	.	-
Nc1ccc2ncccc2c1N	-	.	-	.	.
Cc1cccn2c(=O)c3cc(C(=O)NC4CCCC4)c(=N)n(CC4CCCO4)c3nc12 (centres undefined)	-	-	-	-	-
COc1ccc2c3c(n(C)c2c1)[C@H](CO)N(C(=O)c1ccccc1)CC31CCN(C)CC1	.	-	-	-	-
COc1ccc(-c2ccc3c(c2)[C@@H]2[C@@H](CCN2C(=O)c2ccncc2)[C@@H](CO)N3C)cc1	-	-	-	-	-
COc1ccc(NC(=O)Nc2ccc3c(c2)CC(=O)N([C@H](C)CO)C[C@@H](C)[C@@H](CN(C)Cc2ccc(Oc4ccccc4)cc2)O3)cc1	-	-	-	-	-
CCC(=O)N(C)C[C@H]1Oc2cc(-c3ccccc3C)ccc2S(=O)(=O)N([C@@H](C)CO)C[C@H]1C	-	-	-	-	-
Fc1cccc(-c2ccc(C3[C@@H]4CN(Cc5ccccc5F)C[C@H]3N4)cc2)c1 (some centres undefined)	.	83!	804!	-	-
CC(C)(C)C1CCC(CN2C(Nc3ccccc3)=NC[C@@H]2Cc2ccccc2)CC1 (some centres undefined)	-	-	86	-	-
O=C(O)c1ccc(N2CCc3ccccc32)c([N+](=O)[O-])c1	-	-	-	-	-
Cc1ccc(S(=O)(=O)N[C@@H]2CC[C@@H](CCn3cc(-c4ccccc4F)nn3)O[C@@H]2CO)cc1	-	.	-	-	-
COC(=O)c1ccc(C)c(-n2c(=O)n(Cc3ccccc3)c(=O)c3[nH]cnc32)c1	-	-	44	-	-
Cc1cccc(S(=O)(=O)N(C)C[C@@H]2OCc3ccccc3-c3ccccc3C(=O)N([C@H](C)CO)C[C@H]2C)c1	-	-	-	-	-
COc1ccccc1/C=C1\SC(=S)N(CCC(=O)Nc2ccc(C(=O)O)c(O)c2)C1=O	.	-	-	-	26
C[C@H]1CN([C@@H](C)CO)S(=O)(=O)c2ccc(-c3ccc(F)cc3)cc2O[C@H]1CN(C)C(=O)C1CCC1	.	.	-	.	.
C[C@H]1CN([C@@H](C)CO)C(=O)c2cccc(NC(=O)C3CC3)c2O[C@@H]1CN(C)Cc1ccc2c(c1)OCO2	-	-	-	122	-
c1ccc(CNCCCNCCCCNCCCNCc2ccccc2)cc1	.	-	-	-	25.5
COc1cccc(NC(=O)N[C@H]2C=C[C@H](CC(=O)N3CCOCC3)O[C@@H]2CO)c1	-	-	-	-	-
O=C(O)Cc1ccc(NS(=O)(=O)c2ccc3c(c2)OCCO3)cc1	-	-	130	-	-
C/C=C/c1ccc2c(c1)O[C@H](CN(C)C(=O)Cc1ccncc1)[C@@H](C)CN([C@H](C)CO)S2(=O)=O	-	-	-	-	-
C[C@H](NC(=O)C[C@@H]1CC[C@@H](NC(=O)C2CC2)[C@H](CO)O1)c1ccccc1	-	-	-	-	-
CCS(=O)(=O)Nc1ccc2c(c1)C(=O)N(C)[C@H]1CC[C@H](CC(=O)OC)O[C@H]1CO2	-	-	-	-	-
